# Compound activity deposited in PubChem BioAssay by several laboratories.
# Hits are enriched below; roughly 3% of the tested compounds scored in any of these assays.
# KLK7 zymogen act = activators of human kallikrein-7 zymogen; 0.9% of 370,000 active; activation, % at 7 µM; purified proKLK7, EDANS-DABCYL substrate fluorescence; 100% is mature enzyme control, 0% vehicle;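 active = activation above the mean of all tested compounds plus 3 SD, computed per campaign excluding outliers beyond control limits, cut at about 13% in these data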
# Tn7 DDE FP = disrupts Tn7 cyclic peptide binding to fibrin D-Dimer-E complex | 0.13% of 370,000 active | P02675 | FP displacement of FITC-Tn7 peptide from fibrin DD(E); 0% = median of compound wells per plate | inhibition, % at 8.3 µM;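 active = inhibition above the mean of compounds falling within the control limits plus 3 SD of them, cut at about 14% in these data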;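 note: 0% = plate median of compound wells and 100% = 10 µM Aha-Tn7 peptide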
#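 Assay system: human fibrin DD(E). Input: DD(E) 2 µM final. Medium: Tris buffer with calcium and detergent, pH 7.8. Compound dosing: single point at 8.3 µM. Timing: 10 min plus 3 h, room temperature. Technique: fluorescence polarization of the labelled Tn7 tracer. Read-out: percent inhibition. Replicates: singlicate testing.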
# PLC-beta3 inh = blocks human PLC-beta3 enzyme activity | Q01970 | Purified PLC-beta3, fluorogenic substrate, fluorescence | inhibition, % at 12.2 µM | 0.18% of 370,000 active;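 note: 0% = median of compound wells on plate and 100% = full blocker control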
# PLC-gamma1 inh = PLC-gamma1 (human) inhibition, primary screen; P19174; inhibition, % at 12.2 µM; 0.84% of 370,000 active; purified PLC-gamma1, fluorogenic substrate, fluorescence; in the data active = inhibition above about 9.5%
# Tn6 DDE FP = DD(E)-Tn6 binding inhibition, primary FP screen; Fibrin DD(E) TRITC-Tn6 fluorescence polarization displacement; inhibition, % at 8.3 µM; 0.21% of 370,000 active;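 active = inhibition above a per-campaign cutoff: mean of compounds within control limits plus 3 SD, cut at about 15% in these data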;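 note: 0% = median of all compound wells on the plate and 100% = blocking peptide control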
# CendR NRP1 mod = alters CendR peptide binding to human NRP-1; O14786; FAM-RPARPAR peptide binding to NRP-1, fluorescence polarization; inhibition, % at 25 µM; 0.85% of 360,000 active;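 active = inhibition or corrected inhibition above about 18%, plus a signal ratio from 0.5 to 1.5, limit read from the data, passing the limit was not always enough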
# PLCg1 ctr = counter-screen for PLC-beta3 inhibitors: inhibitors of human PLC-gamma1; shares compounds with PLC-gamma1 inh; purified PLC-gamma1, fluorogenic substrate, fluorescence; inhibition, % at 12.3 µM; 3.1% of 3,300 active; AID 743258; in the data active = inhibition above about 9.5%
# PLCbeta3 conf = human PLC-beta3 inhibition, confirmation; purified PLC-beta3, fluorogenic substrate fluorescence; inhibition, % at 12.3 µM; 1% of 3,300 active; AID 743261; shares compounds with PLC-gamma1 inh
# Starred values were filed as active, the others as inactive; . = no result shown. Cut-off read from the data, not from the text of the source, unless noted: active = inhibition above about 11%; inactive = the rest.
SMILES,KLK7 zymogen act,Tn7 DDE FP,PLC-beta3 inh,PLC-gamma1 inh,Tn6 DDE FP,CendR NRP1 mod,PLCg1 ctr,PLCbeta3 conf
CC(NC(=O)c1ccco1)c1nc(-c2ccccc2)no1 (configuration not stated),0,6,-4,-1,0,6,.,.
CCOC(=O)[C@]12CCCCC/C=C\1N(Cc1ccc(OC)cc1)C(=O)[C@H]2CC(=O)NCCCOC,0,0,4,-1,-4,.,.,.
C=CCN1[C@H](C)COc2cccc(F)c2S1(=O)=O,0,1,-2,6,2,.,.,.
O=C(ON=C1CCN(c2ccc([N+](=O)[O-])cc2)CC1)c1ccccc1,0,2,0,9.9*,3,2,-6,-4
O=C(CC1SCCNC1=O)Nc1cc(Cl)cc(Cl)c1 (configuration not stated),0,-5,12*,3,1,2,2,-3
CCn1c(O)c(C2=NCCCC2)c2ccccc21,1,3,5,9.7*,0,-2,5,7
Cn1cccc1C(=O)N1CCN(S(=O)(=O)c2ccc(F)cc2)CC1,-1,-7,3,2,2,.,.,.
O=S1(=O)CCSC[C@@H](CN2CCCC2)N1,0,-7,2,3,2,.,.,.
COc1ccc(/C=N/Nc2nnc(Cc3ccc(OC)c(OC)c3)c(=O)[nH]2)cc1OC,1,-8,11*,4,-11,-6,3,4
CC(COc1ccc(F)cc1)CN1CCC(C(O)(c2ccccc2)c2ccccc2)CC1 (configuration not stated),0,2,2,4,-3,.,.,.
Cc1cccc(N=Nc2c(N)n[nH]c2-c2ccc(Cl)cc2)c1,0,-3,10,11*,2,1,8,5
O=C(Cc1cccs1)N1CCC(c2nc3c(nnn3Cc3ccccc3)c(=O)[nH]2)CC1,0,0,12*,10*,-5,-2,7,12*
COc1ccc(F)cc1S(=O)(=O)n1cc(C)nc1-c1ccccc1,0,4,11*,7,-4,4,-5,-14
COc1ccc(-n2c(COc3ccc(Cl)cc3)nnc2SCC(=O)Nc2ccc3c(c2)OCO3)cc1,1,2,1,1,0,.,.,.
CC(C)(C)C(=O)OC12CCCN(C1)/C(=C/c1ccncc1)C2 (configuration not stated),0,-6,-9,-5,8,.,.,.
